ChEMBL document CHEMBL3808358, “Rational Design of Small Peptides for Optimal Inhibition of Cyclooxygenase-2: Development of a Highly Effective Anti-Inflammatory Agent” (J Med Chem, 2016)
Calls of active or inactive are those of the source. The calls are words filed in the database; no cut-off is given here. Residues, ends and D or L forms follow the SMILES beside them. *: point of attachment. Cbz = O=C(OCc1ccccc1)*

Tests used:
[1] = Selectivity index, ratio of IC50 for ovine COX1 to IC50 for human recombinant COX2
Method in brief: (§1)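 Ovine COX-1 and human recombinant COX-2 with heme are preincubated with inhibitor for 10 min at 37 °C. Arachidonic acid is then added for 2 min at 37 °C. Prostaglandins are quantified by competitive AChE-tracer EIA, read at 420 nm. Four concentrations (10^-5 to 10^-8 M) are tested in triplicate. IC50 is taken from the dose-response curve of the mean % inhibition.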

[2] = target: T1, Prostaglandin G/H synthase 1 (Ovis aries, UniProt P05979); experiment: Inhibition of ovine COX1 assessed as reduction in PGH2-derived PGF2alpha using arachidonic acid as substrate preincubated for 10 mins followed by substrate addition measured after 2 mins by enzyme immunoassay; method in brief: as §1
T1 sequence (P05979 whole entry): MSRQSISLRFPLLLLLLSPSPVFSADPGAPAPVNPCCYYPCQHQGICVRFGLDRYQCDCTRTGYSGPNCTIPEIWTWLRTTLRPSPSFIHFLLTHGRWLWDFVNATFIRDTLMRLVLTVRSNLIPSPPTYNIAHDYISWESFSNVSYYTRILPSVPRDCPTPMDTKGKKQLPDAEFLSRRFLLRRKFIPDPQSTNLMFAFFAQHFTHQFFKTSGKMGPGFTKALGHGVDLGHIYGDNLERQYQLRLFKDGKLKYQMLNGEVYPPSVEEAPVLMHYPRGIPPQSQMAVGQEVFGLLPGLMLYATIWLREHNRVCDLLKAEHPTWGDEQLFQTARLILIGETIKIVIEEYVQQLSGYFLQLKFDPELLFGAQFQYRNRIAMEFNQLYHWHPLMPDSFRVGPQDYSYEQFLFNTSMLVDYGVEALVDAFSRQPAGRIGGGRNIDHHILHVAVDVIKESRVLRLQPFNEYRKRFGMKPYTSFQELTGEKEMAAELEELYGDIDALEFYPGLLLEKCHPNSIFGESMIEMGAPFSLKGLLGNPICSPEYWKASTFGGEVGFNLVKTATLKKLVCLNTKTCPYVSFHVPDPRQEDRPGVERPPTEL

[3] = target: T2, Prostaglandin G/H synthase 2 (Homo sapiens, UniProt P35354); experiment: Inhibition of human recombinant COX2 assessed as reduction in PGH2-derived PGF2alpha using arachidonic acid as substrate preincubated for 10 mins followed by substrate addition measured after 2 mins by enzyme immunoassay
T2 sequence (P35354 whole entry): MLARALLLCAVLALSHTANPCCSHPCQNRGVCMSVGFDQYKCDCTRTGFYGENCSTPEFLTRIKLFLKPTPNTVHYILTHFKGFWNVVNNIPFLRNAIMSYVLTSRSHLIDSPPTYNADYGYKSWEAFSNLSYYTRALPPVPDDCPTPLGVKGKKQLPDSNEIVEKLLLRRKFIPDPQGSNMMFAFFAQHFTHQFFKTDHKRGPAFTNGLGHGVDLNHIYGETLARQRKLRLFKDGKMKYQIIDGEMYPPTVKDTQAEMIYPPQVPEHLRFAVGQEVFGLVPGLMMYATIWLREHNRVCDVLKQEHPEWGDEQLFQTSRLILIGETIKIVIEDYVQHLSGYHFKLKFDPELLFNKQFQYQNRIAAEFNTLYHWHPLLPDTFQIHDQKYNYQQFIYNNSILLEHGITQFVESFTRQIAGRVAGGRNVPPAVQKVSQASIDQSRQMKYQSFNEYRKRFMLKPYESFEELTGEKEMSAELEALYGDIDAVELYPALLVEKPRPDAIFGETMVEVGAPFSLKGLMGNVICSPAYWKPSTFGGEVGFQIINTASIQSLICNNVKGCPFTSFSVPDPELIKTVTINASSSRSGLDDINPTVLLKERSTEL

Mus musculus [4] = experiment: Analgesic activity in Swiss albino mouse assessed as reduction in capsaicin-induced paw licking at 5 to 10 mg/kg, ip dosed 30 mins before capsaicin injection measured for 10 mins; format: functional, organism-based
Method in brief: (§2)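 Swiss albino mice of either sex (25-35 g), kept at 22 ± 2 °C on a 12 h light/dark cycle with free food and water. 5 animals per group. Capsaicin (1.6 μg in 20 μL) is injected into the plantar surface of the hind paw. Pain is scored as the number of paw lickings over 10 min.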

Mus musculus [5] = experiment: Analgesic activity in Swiss albino mouse assessed as reduction in formalin-induced paw flinches in neurogenic phase at 5 mg/kg, ip dosed 30 mins before formalin injection measured up to 5 mins; format: functional, organism-based
Method in brief: (§3)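 Swiss albino mice of either sex (25-35 g). 20 μL of 2% formalin is injected into the plantar surface of the right hind paw 30 min after treatment. Hind paw flinches are counted for the neurogenic phase (0-5 min) and the inflammatory phase (15-30 min). Results are given as mean ± SEM.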

Mus musculus [6] = experiment: Antiinflammatory activity in Swiss albino mouse assessed as reduction in carrageenan-induced paw edema at 10 mg/kg, ip dosed 30 mins before carrageenan injection measured up to 300 mins by vernier calliper method relative to control; format: functional, organism-based
Mus musculus [7] = experiment: Analgesic activity in Swiss albino mouse assessed as reduction in formalin-induced paw flinches in inflammatory phase at 5 mg/kg, ip dosed 30 mins before formalin injection measured after 15 to 30 mins; format: functional, organism-based; method in brief: as §3
Mus musculus [8] = experiment: Analgesic activity in Swiss albino mouse assessed as reduction in capsaicin-induced paw licking at 10 mg/kg, ip dosed 30 mins before capsaicin injection measured for 10 mins; format: functional, organism-based; method in brief: as §2
[9] = target: Prostaglandin G/H synthase 1 (Homo sapiens) (UniProt P23219); experiment: Inhibition of COX1 in healthy human whole blood assessed as calcium ionophore A23187-stimulated TXB2 level at 1 uM preincubated for 60 mins followed by A23187 addition measured after 30 mins by ELISA; format: tissue-based
Method in brief: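 Fresh venous blood from a healthy volunteer is collected in EDTA. 1 mL samples receive compound, indomethacin or DMSO vehicle (final 1 μM). After 60 min, A23187 is added (final 50 μM). After 30 min, samples are centrifuged at 4 °C and TxB2 in plasma is measured by ELISA, read at 420 nm. Samples are run in duplicate.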

Prostaglandin G/H synthase 1 (Homo sapiens), sequence (P23219 whole entry): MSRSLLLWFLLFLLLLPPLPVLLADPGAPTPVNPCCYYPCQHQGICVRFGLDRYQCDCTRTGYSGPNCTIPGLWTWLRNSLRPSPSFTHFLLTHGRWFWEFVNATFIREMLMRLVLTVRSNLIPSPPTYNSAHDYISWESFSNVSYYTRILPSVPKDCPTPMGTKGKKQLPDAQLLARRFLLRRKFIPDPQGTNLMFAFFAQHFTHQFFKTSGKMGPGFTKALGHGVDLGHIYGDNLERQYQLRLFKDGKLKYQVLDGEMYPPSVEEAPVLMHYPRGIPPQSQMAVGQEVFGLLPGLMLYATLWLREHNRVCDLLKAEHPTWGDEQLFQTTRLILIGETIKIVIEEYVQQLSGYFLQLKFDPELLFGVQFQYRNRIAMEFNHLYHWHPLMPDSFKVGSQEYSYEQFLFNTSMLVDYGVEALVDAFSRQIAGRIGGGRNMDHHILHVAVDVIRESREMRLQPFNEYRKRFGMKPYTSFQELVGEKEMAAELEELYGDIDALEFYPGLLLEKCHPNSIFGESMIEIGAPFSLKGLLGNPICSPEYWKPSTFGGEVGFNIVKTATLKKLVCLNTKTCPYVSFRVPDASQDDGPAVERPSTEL

Compound | Ratio IC50 [1] | IC50 [2] | IC50 [3] | other results
COC(=O)[C@@H](NC(=O)[C@H](C)NC(=O)CN)C(C)C (H-Gly-Ala-Val-OMe) | > 1 | > 10 µM | 10 µM | 
COC(=O)[C@H](CC(C)C)NC(=O)CNC(=O)[C@@H](NC(=O)OCc1ccccc1)C(C)C (Cbz-Val-Gly-Leu-OMe) |  | > 10 µM | 56 µM | 
COC(=O)[C@H](CC(C)C)NC(=O)CNC(=O)[C@@H](N)C(C)C (H-Val-Gly-Leu-OMe) |  | > 10 µM | 10 µM | 
O=C(O)Cc1ccccc1Nc1c(Cl)cccc1Cl |  |  |  | Activity (Mus musculus [5]): inactive; Activity (Mus musculus [6]): Active; Activity (Mus musculus [7]): Active
COC(=O)[C@H](CC(C)C)NC(=O)[C@H](Cc1ccccc1)NC(=O)CNC(=O)CNC(=O)OCc1ccccc1 (Cbz-GGFL-OMe) |  | > 10 µM | 20 µM | 
COc1ccc2c(c1)c(CC(=O)O)c(C)n2C(=O)c1ccc(Cl)cc1 |  |  |  | Activity (Mus musculus [8]): Active; Activity [9]: 2.7 ng/mL
CC(C)C[C@H](NC(=O)CNC(=O)[C@@H](NC(=O)OCc1ccccc1)C(C)C)C(=O)O (Cbz-Val-Gly-Leu-OH) |  | > 10 µM | 28 µM | 
COC(=O)[C@H](CC(C)C)NC(=O)[C@H](C)NC(=O)[C@@H](NC(=O)CNC(=O)OCc1ccccc1)C(C)C (Cbz-GVAL-OMe) |  | > 10 µM | 19 µM | 
COC(=O)[C@H](C)NC(=O)[C@H](CC(C)C)NC(=O)CNC(=O)[C@@H](NC(=O)OCc1ccccc1)C(C)C (Cbz-VGLA-OMe) | > 125 | > 10 µM | 0.08 µM | Activity (Mus musculus [4]): Active
O=C(O)CNC(=O)CNC(=O)OCc1ccccc1 (Cbz-Gly-Gly-OH) |  | > 10 µM |  | 
CC(C)C[C@H](NC(=O)[C@@H](NC(=O)[C@H](C)NC(=O)CNC(=O)OCc1ccccc1)C(C)C)C(=O)O (Cbz-GAVL-OH) |  | > 10 µM | 8 µM | 

Second part, led by results:

Ratio IC50 [1] | IC50 [2] | IC50 [3] | Compound | other results
> 10 | > 10 µM | 1 µM | COC(=O)CNC(=O)CNC(=O)OCc1ccccc1 (Cbz-Gly-Gly-OMe) | 
 | > 10 µM | 22 µM | COC(=O)[C@H](CC(C)C)NC(=O)[C@@H](NC(=O)[C@H](C)NC(=O)CNC(=O)OCc1ccccc1)C(C)C (Cbz-GAVL-OMe) | 
80 | 8 µM | 0.1 µM | COC(=O)[C@@H](NC(=O)[C@H](C)NC(=O)CNC(=O)OCc1ccccc1)C(C)C (Cbz-Gly-Ala-Val-OMe) | Activity (Mus musculus [4]): Active
> 25 | > 10 µM | 0.4 µM | CC(C)C[C@H](NC(=O)[C@H](Cc1ccccc1)NC(=O)CNC(=O)CN)C(=O)O (H-GGFL-OH) | 
> 3 | > 10 µM | 3 µM | CC(C)[C@H](NC(=O)[C@H](C)NC(=O)CNC(=O)OCc1ccccc1)C(=O)O (Cbz-Gly-Ala-Val-OH) | 
 | > 10 µM | 55 µM | CC(C)[C@H](NC(=O)OCc1ccccc1)C(=O)NCC(=O)O (Cbz-Val-Gly-OH) | 
6 | 0.3 µM | 0.05 µM | CC(C)C[C@H](NC(=O)CNC(=O)[C@@H](NC(=O)OCc1ccccc1)C(C)C)C(=O)N[C@@H](C)C(=O)O (Cbz-VGLA-OH) | 
 | > 10 µM | 75 µM | COC(=O)CNC(=O)[C@@H](NC(=O)OCc1ccccc1)C(C)C (Cbz-Val-Gly-OMe) | 
45 | 9 µM | 0.2 µM | CC(C)[C@H](NC(=O)[C@H](C)NC(=O)CN)C(=O)O (H-Gly-Ala-Val-OH) | 
6 | 3 µM | 0.5 µM | CC(C)C[C@H](NC(=O)[C@H](Cc1ccccc1)NC(=O)CNC(=O)CNC(=O)OCc1ccccc1)C(=O)O (Cbz-GGFL-OH) | 
10 | 3 µM | 0.3 µM | CC(C)C[C@H](NC(=O)[C@H](C)NC(=O)[C@@H](NC(=O)CNC(=O)OCc1ccccc1)C(C)C)C(=O)O (Cbz-GVAL-OH) | 
